Measurements from ChEMBL document CHEMBL1138520, “Molecular and conformational determinants of pituitary adenylate cyclase-activating polypeptide (PACAP) for activation of the PAC1 receptor” (J Med Chem, 2009).
Where a SMILES comes first, the peptide text is derived from it.

Key:
[1] = target: T1, Pituitary adenylate cyclase-activating polypeptide type I receptor (Homo sapiens, UniProt P41586); test: Agonist activity at human recombinant PAC1 receptor expressed in CHO cells assessed as PACAP38-induced calcium mobilization by FLIPR assay; type: functional, cell-based
How it was run: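 CHO cells stably expressing recombinant human PAC1, plated 24 h before assay, loaded with fluo-4 AM for 60 min at 37 °C in the dark, then rinsed into HBSS for 15 min at 37 °C. EC50 and efficacy came from nonlinear regression; 4-10 independent assays in duplicate.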
Target sequence in this assay (P41586 whole entry): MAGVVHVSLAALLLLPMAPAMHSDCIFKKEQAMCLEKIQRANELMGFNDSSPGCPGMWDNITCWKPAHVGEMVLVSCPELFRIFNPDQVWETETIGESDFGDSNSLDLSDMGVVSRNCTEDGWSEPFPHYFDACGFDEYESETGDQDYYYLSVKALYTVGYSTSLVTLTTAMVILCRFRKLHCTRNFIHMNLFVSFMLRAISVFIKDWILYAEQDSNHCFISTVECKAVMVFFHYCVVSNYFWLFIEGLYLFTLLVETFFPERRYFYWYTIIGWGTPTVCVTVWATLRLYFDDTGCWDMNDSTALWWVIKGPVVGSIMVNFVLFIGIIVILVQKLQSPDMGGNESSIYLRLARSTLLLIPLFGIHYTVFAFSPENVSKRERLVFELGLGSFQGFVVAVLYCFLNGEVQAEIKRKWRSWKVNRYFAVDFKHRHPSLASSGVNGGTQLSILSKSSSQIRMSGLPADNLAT

[2] = target: T1, Pituitary adenylate cyclase-activating polypeptide type I receptor; test: Displacement of [125I]Ac-PACAP27 from human recombinant PAC1 receptor expressed in CHO cells by gamma- counter; type: cell-based
Target sequence in this assay (P41586 whole entry): as above

[3] = target: T1, Pituitary adenylate cyclase-activating polypeptide type I receptor; test: Agonist activity at human recombinant PAC1 receptor expressed in CHO cells assessed as PACAP38-induced calcium mobilization by FLIPR assay relative to PACAP38; type: functional, cell-based
How it was run: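 CHO cells stably expressing recombinant human PAC1, plated 24 h before assay, loaded with fluo-4 AM for 60 min at 37 °C in the dark, then rinsed into HBSS for 15 min at 37 °C. Peptide was added 18 s into a 150 s read (ex 480/em 525 nm), at final concentrations of 1 × 10-12 to 1 × 10^-5 M. Response was normalised to 1 × 10^-5 M PACAP38 on each plate. EC50 and efficacy came from nonlinear regression; 4-10 independent assays in duplicate.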
Target sequence in this assay (P41586 21-468 limits assumed): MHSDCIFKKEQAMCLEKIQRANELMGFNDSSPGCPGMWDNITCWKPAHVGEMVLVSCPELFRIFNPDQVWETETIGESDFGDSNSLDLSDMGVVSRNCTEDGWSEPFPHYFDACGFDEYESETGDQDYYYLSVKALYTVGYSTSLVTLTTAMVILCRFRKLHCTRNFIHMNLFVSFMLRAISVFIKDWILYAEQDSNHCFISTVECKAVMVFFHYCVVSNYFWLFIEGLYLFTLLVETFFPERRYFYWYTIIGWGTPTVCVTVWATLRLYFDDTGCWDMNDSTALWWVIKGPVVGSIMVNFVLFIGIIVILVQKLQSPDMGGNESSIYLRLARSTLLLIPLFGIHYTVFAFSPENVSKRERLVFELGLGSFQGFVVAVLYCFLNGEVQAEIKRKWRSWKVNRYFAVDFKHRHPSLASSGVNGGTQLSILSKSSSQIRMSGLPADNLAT

Row | SMILES | EC50 [1] [nM] | IC50 [2] [nM] | Emax [3] [%]
1 | CSCC[C@H](NC(=O)[C@H](CCC(N)=O)NC(=O)[C@H](CCCCN)NC(=O)[C@H](CCCNC(=N)N)NC(=O)[C@H](Cc1ccc(O)cc1)NC(=O)[C@H](CCCNC(=N)N)NC(=O)[C@H](CO)NC(=O)[C@H](Cc1ccc(O)cc1)NC(=O)[C@H](CO)NC(=O)[C@H](CC(=O)O)NC(=O)[C@@H](NC(=O)[C@H](Cc1ccccc1)NC(=O)[C@H](C)NC(=O)CNC(=O)[C@H](CC(=O)O)NC(=O)[C@H](CO)NC(=O)[C@@H](N)Cc1cnc[nH]1)[C@@H](C)O)C(=O)N[C@@H](C)C(=O)N[C@H](C(=O)N[C@@H](CCCCN)C(=O)N[C@@H](CCCCN)C(=O)N[C@@H](Cc1ccc(O)cc1)C(=O)N[C@@H](CC(C)C)C(=O)N[C@@H](C)C(=O)N[C@@H](C)C(=O)N[C@H](C(=O)N[C@@H](CC(C)C)C(N)=O)C(C)C)C(C)C | 39.8 | 60.7 | 99.2
2 | CC[C@H](C)[C@H](NC(=O)CNC(=O)[C@H](CC(=O)O)NC(=O)[C@H](CO)NC(=O)[C@@H](N)Cc1cnc[nH]1)C(=O)N[C@@H](Cc1cccc2ccccc12)C(=O)N[C@H](C(=O)N[C@@H](CC(=O)O)C(=O)N[C@@H](CO)C(=O)N[C@@H](Cc1ccc(O)cc1)C(=O)N[C@@H](CO)C(=O)N[C@@H](CCCNC(=N)N)C(=O)N[C@@H](Cc1ccc(O)cc1)C(=O)N[C@@H](CCCNC(=N)N)C(=O)N[C@@H](CCCCN)C(=O)N[C@@H](CCC(N)=O)C(=O)N[C@@H](CCSC)C(=O)N[C@@H](C)C(=O)N[C@H](C(=O)N[C@@H](CCCCN)C(=O)N[C@@H](CCCCN)C(=O)N[C@@H](Cc1ccc(O)cc1)C(=O)N[C@@H](CC(C)C)C(=O)N[C@@H](C)C(=O)N[C@@H](C)C(=O)N[C@H](C(=O)N[C@@H](CC(C)C)C(N)=O)C(C)C)C(C)C)[C@@H](C)O | 0.7 | 6.5 | 110
3 | CC[C@H](C)[C@H](NC(=O)CNC(=O)[C@H](CC(=O)O)NC(=O)[C@H](CO)NC(=O)[C@@H](N)Cc1cnc[nH]1)C(=O)N[C@@H](Cc1ccc(O)cc1)C(=O)N[C@H](C(=O)N[C@@H](CC(=O)O)C(=O)N[C@@H](CO)C(=O)N[C@@H](Cc1ccc(O)cc1)C(=O)N[C@@H](CO)C(=O)N[C@@H](CCCNC(=N)N)C(=O)N[C@@H](Cc1ccc(O)cc1)C(=O)N[C@@H](CCCNC(=N)N)C(=O)N[C@@H](CCCCN)C(=O)N[C@@H](CCC(N)=O)C(=O)N[C@@H](CCSC)C(=O)N[C@@H](C)C(=O)N[C@H](C(=O)N[C@@H](CCCCN)C(=O)N[C@@H](CCCCN)C(=O)N[C@@H](Cc1ccc(O)cc1)C(=O)N[C@@H](CC(C)C)C(=O)N[C@@H](C)C(=O)N[C@@H](C)C(=O)N[C@H](C(=O)N[C@@H](CC(C)C)C(=O)NCC(=O)N[C@@H](CCCCN)C(=O)N[C@@H](CCCNC(=N)N)C(=O)N[C@@H](Cc1ccc(O)cc1)C(=O)N[C@@H](CCCCN)C(=O)N[C@@H](CCC(N)=O)C(=O)N[C@@H](CCCNC(=N)N)C(=O)N[C@H](C(=O)N[C@@H](CCCCN)C(=O)N[C@@H](CC(N)=O)C(=O)N[C@@H](CCCCN)C(N)=O)C(C)C)C(C)C)C(C)C)[C@@H](C)O (H-HSDGIYTDSYSRYRKQMAVKKYLAAVLGKRYKQRVKNK-NH2) | 2.7 | 6.7 | 99.4
4 | CC[C@H](C)[C@H](NC(=O)CNC(=O)[C@H](CCC(=O)O)NC(=O)[C@H](CO)NC(=O)[C@@H](N)Cc1cnc[nH]1)C(=O)N[C@@H](Cc1ccccc1)C(=O)N[C@H](C(=O)N[C@@H](CC(=O)O)C(=O)N[C@@H](CO)C(=O)N[C@@H](Cc1ccc(O)cc1)C(=O)N[C@@H](CO)C(=O)N[C@@H](CCCNC(=N)N)C(=O)N[C@@H](Cc1ccc(O)cc1)C(=O)N[C@@H](CCCNC(=N)N)C(=O)N[C@@H](CCCCN)C(=O)N[C@@H](CCC(N)=O)C(=O)N[C@@H](CCSC)C(=O)N[C@@H](C)C(=O)N[C@H](C(=O)N[C@@H](CCCCN)C(=O)N[C@@H](CCCCN)C(=O)N[C@@H](Cc1ccc(O)cc1)C(=O)N[C@@H](CC(C)C)C(=O)N[C@@H](C)C(=O)N[C@@H](C)C(=O)N[C@H](C(=O)N[C@@H](CC(C)C)C(N)=O)C(C)C)C(C)C)[C@@H](C)O | 20.6 | 10.6 | 90.5
